Assay results as given in ChEMBL document CHEMBL3108700, “Designing anti-inflammatory drugs from parasitic worms: a synthetic small molecule analogue of the Acanthocheilonema viteae product ES-62 prevents development of collagen-induced arthritis” (J Med Chem, 2013).
Calls of active or inactive are those of the source.

Legend:
[1] = target: T1, TLR2/TLR6 (Mus musculus) (UniProt Q9QUN7+Q9EPW9); experiment: Inhibition of TLR2/6 in BALB/c mouse BMDM assessed as downregulation of BLP-stimulated IL-6 level at 5 ug/ml preincubated for 18 hrs followed by BLP challenge measured after 24 hrs by ELISA relative to control; format: protein-complex assay
Outline: (§1)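 BALB/c male bone marrow macrophages were differentiated 7 days with L929 supernatant (≥99% CD11b+/F4/80+). Cells were plated at 2 × 10^5/well in triplicate, rested overnight, and given compounds at 5 μg/mL for 18 h. They were then stimulated with 100 ng/mL S. minnesota LPS, 10 ng/mL Pam3CSK4 (BLP) or 0.01 μM CpG for 24 h. Supernatant IL-12p40 and IL-6 were measured by ELISA (sensitivity 16 pg/mL).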

[2] = target: T1, TLR2/TLR6 (Mus musculus); experiment: Inhibition of TLR2/6 in BALB/c mouse BMDM assessed as downregulation of BLP-stimulated IL-12p40 level at 5 ug/ml preincubated for 18 hrs followed by BLP challenge measured after 24 hrs by ELISA relative to control; format: protein-complex assay; outline: as §1
[3] = target: T2, Toll-like receptor 4 (Mus musculus) (UniProt Q9QUK6); experiment: Inhibition of TLR4 in BALB/c mouse BMDM assessed as downregulation of LPS-stimulated IL-6 level at 5 ug/ml preincubated for 18 hrs followed by LPS challenge measured after 24 hrs by ELISA relative to control; outline: as §1
T2 sequence (whole entry): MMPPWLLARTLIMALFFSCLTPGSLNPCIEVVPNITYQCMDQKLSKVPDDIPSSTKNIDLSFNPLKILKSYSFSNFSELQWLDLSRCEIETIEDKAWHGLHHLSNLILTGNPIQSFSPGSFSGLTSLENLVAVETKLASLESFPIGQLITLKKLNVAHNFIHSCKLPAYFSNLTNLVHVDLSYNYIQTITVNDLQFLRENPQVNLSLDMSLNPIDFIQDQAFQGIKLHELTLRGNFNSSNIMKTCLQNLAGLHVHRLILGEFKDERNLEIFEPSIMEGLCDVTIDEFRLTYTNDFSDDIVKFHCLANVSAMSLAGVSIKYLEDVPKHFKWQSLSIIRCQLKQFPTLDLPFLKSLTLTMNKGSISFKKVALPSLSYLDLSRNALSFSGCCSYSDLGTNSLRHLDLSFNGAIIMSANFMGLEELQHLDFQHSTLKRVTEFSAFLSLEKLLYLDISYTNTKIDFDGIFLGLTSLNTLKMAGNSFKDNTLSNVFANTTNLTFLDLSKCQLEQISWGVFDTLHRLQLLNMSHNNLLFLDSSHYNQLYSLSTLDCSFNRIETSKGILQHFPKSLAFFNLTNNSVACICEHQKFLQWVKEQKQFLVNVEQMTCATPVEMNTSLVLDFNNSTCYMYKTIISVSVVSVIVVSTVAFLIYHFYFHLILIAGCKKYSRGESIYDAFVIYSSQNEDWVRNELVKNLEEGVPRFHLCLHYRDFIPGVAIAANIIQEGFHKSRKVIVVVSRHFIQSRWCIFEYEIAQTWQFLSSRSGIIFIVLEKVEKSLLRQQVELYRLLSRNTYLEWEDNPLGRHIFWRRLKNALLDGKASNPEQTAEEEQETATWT

[4] = target: T3, Toll-like receptor 9 (Mus musculus) (UniProt Q9EQU3); experiment: Inhibition of TLR9 in BALB/c mouse BMDM assessed as downregulation of CpG-stimulated IL-12p40 level at 5 ug/ml preincubated for 18 hrs followed by CpG challenge measured after 24 hrs by ELISA relative to control; outline: as §1
T3 sequence (whole entry): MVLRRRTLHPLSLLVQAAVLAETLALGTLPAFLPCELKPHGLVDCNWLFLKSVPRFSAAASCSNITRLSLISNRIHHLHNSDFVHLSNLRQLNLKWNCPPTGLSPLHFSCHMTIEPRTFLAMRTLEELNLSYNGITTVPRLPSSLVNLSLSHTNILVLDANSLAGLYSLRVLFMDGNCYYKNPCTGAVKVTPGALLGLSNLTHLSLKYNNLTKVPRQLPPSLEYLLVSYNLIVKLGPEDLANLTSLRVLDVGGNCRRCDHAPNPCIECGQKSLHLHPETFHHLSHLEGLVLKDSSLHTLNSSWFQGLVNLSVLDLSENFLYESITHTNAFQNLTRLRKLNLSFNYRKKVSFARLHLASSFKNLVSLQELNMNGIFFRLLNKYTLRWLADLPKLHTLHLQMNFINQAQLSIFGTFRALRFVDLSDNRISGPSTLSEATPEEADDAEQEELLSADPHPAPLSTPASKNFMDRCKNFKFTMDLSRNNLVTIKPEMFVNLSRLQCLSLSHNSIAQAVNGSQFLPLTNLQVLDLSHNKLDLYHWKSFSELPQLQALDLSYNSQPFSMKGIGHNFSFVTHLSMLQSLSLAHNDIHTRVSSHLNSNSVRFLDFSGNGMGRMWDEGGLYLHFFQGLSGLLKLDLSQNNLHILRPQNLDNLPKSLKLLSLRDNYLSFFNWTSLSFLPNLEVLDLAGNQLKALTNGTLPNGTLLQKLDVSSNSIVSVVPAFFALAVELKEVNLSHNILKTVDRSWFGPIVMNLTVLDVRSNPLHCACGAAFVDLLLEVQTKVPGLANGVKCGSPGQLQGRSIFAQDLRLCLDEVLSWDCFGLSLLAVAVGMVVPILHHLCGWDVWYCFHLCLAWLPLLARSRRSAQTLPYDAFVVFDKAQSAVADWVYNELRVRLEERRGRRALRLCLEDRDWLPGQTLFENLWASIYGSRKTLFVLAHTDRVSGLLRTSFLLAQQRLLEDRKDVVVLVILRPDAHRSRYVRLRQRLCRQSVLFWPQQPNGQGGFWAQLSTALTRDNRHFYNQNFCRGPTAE

[5] = target: T3, Toll-like receptor 9 (Mus musculus); experiment: Inhibition of TLR9 in BALB/c mouse BMDM assessed as downregulation of CpG-stimulated IL-6 level at 5 ug/ml preincubated for 18 hrs followed by CpG challenge measured after 24 hrs by ELISA relative to control; outline: as §1
[6] = target: T2, Toll-like receptor 4 (Mus musculus); experiment: Inhibition of TLR4-mediated NFkappaB p65 activation in LPS-stimulated BALB/c mouse BMDM at 5 ug/ml preincubated for 18 hrs followed by LPS challenge measured after 1 hr by TransAM ELISA
Outline: (§2)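 Bone marrow macrophages (4 × 10^6/well) had their medium changed after 24 h, were pretreated with compounds at 5 μg/mL for 18 h, then stimulated for 1 h with 100 ng/mL LPS, 10 ng/mL BLP or 1 μM CpG. Activated NFκB p65 in nuclear extracts was measured by TransAM ELISA in duplicate.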

[7] = target: T2, Toll-like receptor 4 (Mus musculus); experiment: Inhibition of TLR4 in BALB/c mouse BMDM assessed as downregulation of LPS-stimulated IL-12p40 level at 5 ug/ml preincubated for 18 hrs followed by LPS challenge measured after 24 hrs by ELISA relative to control; outline: as §1
[8] = target: T1, TLR2/TLR6 (Mus musculus); experiment: Inhibition of TLR2/6-mediated NFkappaB p65 activation in BLP-stimulated BALB/c mouse BMDM at 5 ug/ml preincubated for 18 hrs followed by BLP challenge measured after 1 hr by TransAM ELISA; format: protein-complex assay; outline: as §2
[9] = target: T3, Toll-like receptor 9 (Mus musculus); experiment: Inhibition of TLR9-mediated NFkappaB p65 activation in CpG-stimulated BALB/c mouse BMDM at 5 ug/ml preincubated for 18 hrs followed by CpG challenge measured after 1 hr by TransAM ELISA; outline: as §2

Row | SMILES | inhibition [1] | inhibition [2] | inhibition [3] | inhibition [4] | inhibition [5] | inhibition [6] | inhibition [7] | inhibition [8] | inhibition [9]
1 | CN(C)CCS(=O)(=O)NCc1ccc([N+](=O)[O-])cc1 | Active | Active | Active | Active | Active | inactive | inactive | inactive | inactive
2 | CC[C@@H](C)NCCS(=O)(=O)Cc1ccc(Br)cc1 | inactive | inactive | inactive | inactive | inactive | – | inactive | – | –
3 | O=S(=O)(CCN1CCCC1)Cc1cccc(F)c1 | inactive | Active | inactive | inactive | inactive | – | inactive | – | –
4 | CN(C)CCN(C)CCS(=O)(=O)Nc1ccc(F)cc1 | inactive | inactive | inactive | inactive | inactive | – | Active | – | –
5 | C[N+](C)(C)CCOP(=O)(O)Cc1ccc(Br)cc1 | inactive | Active | inactive | inactive | inactive | – | Active | – | –
6 | O=S(=O)(CCN1CCCC1)Nc1ccc(F)cc1 | inactive | inactive | inactive | inactive | inactive | – | Active | – | –
7 | CC(C)(C)NCCS(=O)(=O)c1ccccc1 | inactive | Active | inactive | inactive | inactive | – | inactive | – | –
8 | CN(C)CCS(=O)(=O)NCc1ccc(Br)cc1 | inactive | inactive | inactive | inactive | inactive | – | inactive | – | –
9 | O=S(=O)(Cc1ccccc1)NCCN1CCOCC1 | inactive | inactive | inactive | inactive | inactive | – | inactive | – | –
10 | O=[N+]([O-])c1ccc(CS(=O)(=O)NCCN2CCOCC2)cc1 | inactive | inactive | inactive | inactive | inactive | – | inactive | – | –
11 | CN(C)CCCNS(=O)(=O)Cc1ccccc1 | inactive | inactive | inactive | inactive | inactive | – | inactive | – | –
12 | CN(C)CCNCCS(=O)(=O)c1ccccc1 | inactive | inactive | inactive | inactive | inactive | – | inactive | – | –
13 | COc1cccc(C(=O)NCCCN(C)C)c1 | inactive | inactive | inactive | inactive | Active | – | Active | – | –
